Test results from publication PMC9720105 (Redox Biology, 2022).

Experiments:
KEAP1 in BEAS-2B cells = KEAP1 in BEAS-2B cells (Homo sapiens, UniProt Q14145); assay: KEAP1 degradation in BEAS-2B cells; type: cell-based
[1] = tested on: NQO1 and GCLM in BEAS-2B cells; assay: NQO1 and GCLM protein expression in BEAS-2B cells; type: cell-based, human; details: 48 h, all tested concentrations
KEAP1 in HEK293T cells = KEAP1 in HEK293T cells (Homo sapiens, UniProt Q14145); assay: KEAP1 degradation in HEK293T cells; type: cell-based
BEAS-2B cells proteome = assay: Label-free quantitative MS proteomics in BEAS-2B cells; type: cell-based, human; details: 0.13 μM, 48 h, vs DMSO
In short: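 BEAS-2B cells received DMSO or 0.13 μM test compound for 48 h, then were lysed in 5% SDS/50 mM TEAB. 20 μg protein was processed on S-traps (chloroacetamide alkylation), digested with trypsin/Lys-C and cleaned on SDB stage tips. About 100 ng peptide ran on a 48 min C18 gradient, timsTOF DIA-PASEF. Library-free search against human UniProt, 1% precursor FDR, MaxLFQ quantitation. Hits: >1.5-fold versus DMSO, adjusted P <0.01.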

[2] = tested on: NQO1, TALDO1, and GCLM mRNA in BEAS-2B cells; assay: Quantitative RT-PCR of antioxidant genes in BEAS-2B cells; type: cell-based, human; details: 0.13 μM, 48 h
In short: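 BEAS-2B cells were treated with 0.13 μM test compound for 48 h. RNA was extracted, reverse transcribed (SuperScript IV) and quantified by SYBR Green qPCR. Expression was normalized to 18S by the delta-delta-Ct method. Three independent experiments, each in technical triplicate; mean and S.D.; unpaired t-test.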

BEAS-2B cells = assay: Flow cytometric detection of cell viability after tBHP; type: cell-based, human; details: 50 μM tBHP
In short: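 BEAS-2B cells (LHC-9 with pen/strep) were seeded at 1.2 × 10⁴ cells/well overnight, pre-treated with test compound for 24 h, then given 50 μM tBHP for 24 h. Harvested cells were stained with 1 μg/mL propidium iodide. Gating used FSC-A/SSC-A to exclude debris and FSC-H/FSC-A to exclude doublets. Viability was % PI-negative cells. Three independent assays, single points each; mean and S.D.; unpaired t-test.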

KEAP1 in HCA7 cells = KEAP1 in HCA7 cells (Homo sapiens, UniProt Q14145); assay: KEAP1 degradation in HCA7 cells; type: cell-based; details: 48 h
In short: (§1)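 HEK293T, HCA7 and A549 cells were grown in DMEM with 10% FBS and pen/strep; BEAS-2B in LHC-9 with pen/strep; all at 37 °C, 10% CO₂. Cells were exposed to test compound for 48 h, lysed, run on 4–12% SDS-PAGE and transferred to nitrocellulose. Blocking was 5% skim milk for 1 h at RT. Probes were anti-KEAP1, CRBN, NQO1 or HO-1, with HRP anti-β-actin loading control and HRP secondaries. Blots represent 3 independent experiments.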

CRBN = CRBN (Homo sapiens, UniProt Q96SW2); assay: CRBN levels by immunoblotting; type: cell-based; details: HEK293T, HCA7, BEAS-2B, and A549 cells, 48 h
In short: as §1

[3] = biological target: recombinant KEAP1-Kelch domain (Homo sapiens, UniProt Q14145); assay: biochemical; type: binding
[4] = tested on: NRF2 downstream targets, NQO1 and HO-1; assay: NQO1 and HO-1 protein levels in HEK293T and HCA7 cell lines; type: cell-based; details: 48 h
In short: as §1

[5] = tested on: HepG2 ARE-luciferase reporter cells; assay: ARE-luciferase activity assay; type: cell-based; details: 48 h, 14: maximum at 1 μM
[6] = biological target: KEAP1 (G333C mutation in the KEAP1-Kelch domain) in A549 cells (Homo sapiens, UniProt Q14145, G333C); assay: KEAP1 degradation in A549 cells; type: cell-based; details: 48 h
In short: as §1

Sequence of KEAP1 in HEK293T cells (Q14145 whole entry): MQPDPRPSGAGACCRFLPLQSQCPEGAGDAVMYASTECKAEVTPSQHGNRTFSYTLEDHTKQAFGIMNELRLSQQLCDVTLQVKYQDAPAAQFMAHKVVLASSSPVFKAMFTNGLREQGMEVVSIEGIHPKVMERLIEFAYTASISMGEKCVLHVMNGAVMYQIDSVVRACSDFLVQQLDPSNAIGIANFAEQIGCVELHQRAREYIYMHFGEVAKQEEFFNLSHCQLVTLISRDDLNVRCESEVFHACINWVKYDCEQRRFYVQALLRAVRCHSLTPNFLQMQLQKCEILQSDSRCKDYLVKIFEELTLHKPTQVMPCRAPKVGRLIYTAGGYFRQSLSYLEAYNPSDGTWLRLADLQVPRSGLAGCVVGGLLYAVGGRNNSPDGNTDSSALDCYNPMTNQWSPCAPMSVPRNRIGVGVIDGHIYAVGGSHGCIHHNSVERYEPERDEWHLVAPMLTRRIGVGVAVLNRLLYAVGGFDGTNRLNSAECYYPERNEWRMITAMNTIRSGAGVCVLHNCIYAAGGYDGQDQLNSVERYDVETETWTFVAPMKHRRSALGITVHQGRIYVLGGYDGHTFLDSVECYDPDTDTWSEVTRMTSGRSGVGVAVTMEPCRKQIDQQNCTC
Sequence of KEAP1 (G333C mutation in the KEAP1-Kelch domain) in A549 cells (Q14145 whole entry G333C, the tested form may be a part): as the sequence (Q14145 whole entry) above, with G333C counted along it
Sequence of recombinant KEAP1-Kelch domain (Q14145 312-624): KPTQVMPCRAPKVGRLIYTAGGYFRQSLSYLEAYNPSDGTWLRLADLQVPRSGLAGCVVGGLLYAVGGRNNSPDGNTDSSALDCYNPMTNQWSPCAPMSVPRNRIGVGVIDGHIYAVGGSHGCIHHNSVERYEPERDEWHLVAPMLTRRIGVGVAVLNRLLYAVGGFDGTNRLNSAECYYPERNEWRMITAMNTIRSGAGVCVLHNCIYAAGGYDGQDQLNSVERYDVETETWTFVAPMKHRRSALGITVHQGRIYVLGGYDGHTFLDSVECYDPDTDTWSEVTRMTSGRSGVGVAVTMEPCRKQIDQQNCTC
Sequence of KEAP1 in HCA7 cells (Q14145 whole entry): as the sequence (Q14145 whole entry) above
Sequence of KEAP1 in BEAS-2B cells (Q14145 whole entry): as above
Sequence of CRBN (Q96SW2 whole entry): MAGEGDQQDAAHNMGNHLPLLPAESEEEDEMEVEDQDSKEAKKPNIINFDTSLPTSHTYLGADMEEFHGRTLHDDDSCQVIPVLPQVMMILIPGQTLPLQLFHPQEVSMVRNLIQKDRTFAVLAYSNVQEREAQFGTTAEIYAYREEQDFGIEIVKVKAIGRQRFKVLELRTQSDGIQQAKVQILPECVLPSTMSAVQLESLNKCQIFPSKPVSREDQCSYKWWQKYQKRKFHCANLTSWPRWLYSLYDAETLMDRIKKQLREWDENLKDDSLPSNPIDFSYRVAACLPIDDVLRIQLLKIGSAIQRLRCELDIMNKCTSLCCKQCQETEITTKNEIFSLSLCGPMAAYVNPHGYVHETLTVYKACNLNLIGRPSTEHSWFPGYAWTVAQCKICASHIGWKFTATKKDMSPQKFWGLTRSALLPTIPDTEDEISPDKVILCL

Compound: Cc1ccc(C(CC(=O)O)c2cc(OCCCCCCCNc3cccc4c3C(=O)N(C3CCC(=O)NC3=O)C4=O)c3c(c2)nnn3C)cc1CN1C[C@@H](C)Oc2ccccc2S1(=O)=O (stereo partly drawn) [Compound 14, 3-(7-((7-((2-(2,6-Dioxopiperidin-3-yl)-1,3-dioxoisoindolin-4-yl)amino)heptyl)oxy)-1-methyl-1H-benzo[d][1,2,3]triazol-5-yl)-3-(4-methyl-3-(((R)-4-methyl-1,1-dioxido-3,4-dihydro-2H-benzo[b][1,4,5]oxathiazepin-2-yl)methyl)phenyl)propanoic acid]
- Dmax at 0.0625 µM (KEAP1 in BEAS-2B cells): 90%
- increased expression of NQO1 and GCLM, compared with KEAP1 inhibitor 2 [1]: equipotent
- KEAP1 degradation / expression (KEAP1 in HEK293T cells; HEK293T cells, 48 h): robust degradation of KEAP1
- KEAP1 degradation at longer time points (KEAP1 in HEK293T cells; HEK293T cells, 48 h and 72 h, comparison of 8 and 14): degraded KEAP1 more efficiently at 48 and 72 h compared to 8
- hook effect observed at concentrations higher than (KEAP1 in HEK293T cells; HEK293T cells, dose titration 0.01–8 μM, 24 h): higher than 1 μM
- Dmax at 1 µM (KEAP1 in HEK293T cells; HEK-293T, read-out: maximum degradation (Dmax)): 94%
- ABHD4 abundance (proteomics) (BEAS-2B cells proteome): significantly upregulated
- ZFP91 abundance (proteomics) (BEAS-2B cells proteome): Off-target degradation of ZFP91
- abundance of KEAP1 (proteomics) (BEAS-2B cells proteome): significantly reduced the abundance of KEAP1
- abundance of other Kelch domain proteins KBTBD4, KLHDC2, and KLHL11 (proteomics) (BEAS-2B cells proteome): not impacted
- mRNA induction of GCLM [2]: 2 fold
- mRNA induction of NQO1 [2]: 4 fold
- mRNA induction of TALDO1 [2]: 2 fold
- rescue of cell viability from tBHP, comparison of 14 and 2 (BEAS-2B cells; between 500 and 16 nM): equal potent
- rescue of cell viability from tBHP, comparison of 14 and 2 (BEAS-2B cells; concentrations lower than 16 nM): less effective
- KEAP1 degradation / expression (KEAP1 in HCA7 cells): robust degradation of KEAP1
- CRBN levels (CRBN): no change in CRBN levels
- IC50 [3]: 0.046 µM
- HO-1 protein expression [4]: upregulated
- NQO1 protein expression [4]: upregulated
- induction of luciferase signal compared to the DMSO control group [5]: 3.5 fold
- KEAP1 degradation [6]: did not degrade KEAP1

Compound: COc1cc(C(CC(=O)O)c2ccc(C)c(CN3C[C@@H](C)Oc4ccccc4S3(=O)=O)c2)cc2nnn(C)c12 (stereo partly drawn) [Compound 2, 3-(7-Methoxy-1-methyl-1H-benzo[d][1,2,3]triazol-5-yl)-3-(4-methyl-3-(((R)-4-methyl-1,1-dioxido-3,4-dihydro-2H-benzo[b][1,4,5]oxathiazepin-2-yl)methyl)phenyl)propanoic acid]
- ABHD4 abundance (proteomics) (BEAS-2B cells proteome): not upregulated
- abundance of KEAP1 (proteomics) (BEAS-2B cells proteome): did not affect KEAP1 expression
- mRNA induction of GCLM [2]: 2 fold
- mRNA induction of NQO1 [2]: 4 fold
- mRNA induction of TALDO1 [2]: 2 fold
- rescue of cell viability from tBHP, comparison of 14 and 2 (BEAS-2B cells; between 500 and 16 nM): equal potent
- induction of luciferase signal compared to the DMSO control group [5]: 5- to 6 fold
